Screening data: PubChem, several laboratories
Rows were chosen to be rich in hits. Some 1.9% of all compounds tested hit in one or more screens of this group.
VIM-2 inh – VIM-2 metallo-beta-lactamase inhibitors, primary screen, biochemical, epi-absorbance readout, Pseudomonas aeruginosa enzyme. purified VIM-2, nitrocefin hydrolysis, epi-absorbance fluorescence. inhibition, % at 5.6 µM. 0.89% of 290,000 active;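 active = inhibition above the mean of all tested compounds plus 3 SD, cutoff set per screening run, cut at about 7.5% in these data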;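 note: red hydrolysis product quenches plate fluorescence so inhibitors raise well fluorescence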
IMP-1 inhibitor – IMP-1 metallo-beta-lactamase inhibitors, primary screen, biochemical, epi-absorbance readout, Pseudomonas aeruginosa enzyme; metallo-beta-lactamase IMP-1 (Pseudomonas aeruginosa); purified IMP-1, nitrocefin hydrolysis, epi-absorbance fluorescence; inhibition, % at 5.6 µM; 0.45% of 290,000 active;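 active = inhibition above the mean plus 3 SD of all compounds in the same screening run, cut at about 4.5% in these data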
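Assay system: purified IMP-1; Quantity: IMP-1 0.2 nM before substrate addition; Medium: HEPES buffer pH 7.1 with ZnSO4 and Brij 35; Incubation: 15 min enzyme–compound preincubation, then 25 min nitrocefin reaction, 25 °C; Signal: fluorescence quenching readout, ex 480/em 530 nm; Controls: DMSO with and without IMP-1; Repeats: singlicate testing.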
core dimer inh – inhibitors of HCV core protein dimerization, primary screen, biochemical, TR-FRET, high-throughput | TR-FRET GST/Flag-core106 dimerization, 1536-well | inhibition, % at 5 µM | 0.33% of 300,000 active;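 active = inhibition above the mean of all tested compounds plus 3 SD, set per screening campaign, cut at about 45% in these data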
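Material: Tagged HCV core106 pair (GST and Flag) | Amount: GST-core106 13.5 nM, Flag-core106 17 nM | Medium: KF-containing HEPES buffer, pH 7.45, DTT, CHAPS, BSA | Reagent: Eu donor and XL665 acceptor anti-tag antibodies | Schedule: 4 h at 22.5 °C | Technique: Time-resolved FRET, ex 340 nm, em 617 and 671 nm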
NadD block – inhibitors of S. aureus NadD, primary screen, biochemical, colorimetric, uHTS; purified NadD enzyme, colorimetric absorbance read-out; inhibition, % at 20 µM; 0.78% of 360,000 active; AID 602399, 2012; in the data active = inhibition above about 26%
Hits are given with their value.

For Cc1cc(C(=O)COC(=O)c2ccccc2O)c(C)n1CC1CCCO1 (stereo not drawn) the results were NadD block inactive.
For Cc1ccccc1OCc1nnc(SCC(=O)Nc2ccc3c(c2)OCO3)n1C the results were VIM-2 inh inactive, IMP-1 inhibitor inactive, core dimer inh inactive and NadD block inactive.
`CCOc1ccc(S(=O)(=O)Nc2cc(SCC(=O)O)c(O)c3ccccc23)cc1` gave VIM-2 inh 10, IMP-1 inhibitor inactive and NadD block inactive.
Screening Cn1ccnc1SCC(=O)Nc1sccc1C#N returned VIM-2 inh inactive, IMP-1 inhibitor inactive, core dimer inh 70.6 and NadD block inactive.
For CCOc1ccccc1N1Cc2ccccc2C1 the results were VIM-2 inh inactive, IMP-1 inhibitor inactive, core dimer inh 54 and NadD block inactive.
Screening CCOC(=O)c1cc(-c2ccncc2)nc2c1c(C)nn2C returned VIM-2 inh 8.2, IMP-1 inhibitor inactive, core dimer inh inactive and NadD block inactive.
`C=CCC1c2cccc(C(=O)O)c2C(=O)N1c1cccc(OC)c1` (stereo not drawn) gave VIM-2 inh inactive, IMP-1 inhibitor inactive, core dimer inh inactive and NadD block inactive.
Screening CC(C)C[C@H]1CNC(=O)C(=O)N1C[C@H](Cc1ccc(O)cc1)NC(=O)Cc1ccccc1 returned NadD block inactive.
For O=C(COc1ccc(Cl)cc1Cl)NCCCn1ccnc1 the results were VIM-2 inh inactive, IMP-1 inhibitor inactive, core dimer inh inactive and NadD block inactive.
Screening CCc1cc(=O)oc2cc(C)cc(OCC(=O)NCc3cccnc3)c12 returned VIM-2 inh inactive, IMP-1 inhibitor inactive, core dimer inh inactive and NadD block inactive.
N#CC1=C(N)n2c(s/c(=C\c3ccco3)c2=O)=C(C#N)C1c1ccco1 (stereo not drawn) was read as VIM-2 inh inactive, IMP-1 inhibitor inactive, core dimer inh inactive and NadD block 50.3.
`O=C(CSc1nnc(CNc2ccccc2)o1)N1CCc2ccccc21` gave VIM-2 inh inactive, IMP-1 inhibitor inactive, core dimer inh inactive and NadD block inactive.
`COC(=O)c1cc(COc2ccc3c(c2)oc(=O)c2ccccc23)c(C)o1` gave VIM-2 inh inactive, IMP-1 inhibitor inactive, core dimer inh 51 and NadD block inactive.
`COc1ccc(OC)c(N2CC(O)(c3cccs3)[N+]3=C2SCCC3)c1` (stereo not drawn) gave VIM-2 inh 8.2, IMP-1 inhibitor inactive, core dimer inh inactive and NadD block inactive.
`Cc1c(Br)cc(C(=O)NCc2ccco2)c(C)c1C` gave VIM-2 inh inactive, IMP-1 inhibitor inactive, core dimer inh 48 and NadD block inactive.
For Cc1[nH]n(-c2ccccc2)c(=O)c1N=Nc1c(O)cc(S(=O)(=O)N(C)C)c2ccccc12 the results were core dimer inh inactive and NadD block 56.
CC1C/C(=C/c2cccs2)C(=O)/C(=C/c2cccs2)C1 (stereo not drawn) was read as VIM-2 inh inactive, IMP-1 inhibitor inactive, core dimer inh inactive and NadD block inactive.
For O=C(O)c1cccc(-c2ccc(/C=C3/SC(=Nc4ccccc4)N(Cc4cccnc4)C3=O)o2)c1 the results were VIM-2 inh inactive, IMP-1 inhibitor inactive and NadD block 31.5.
COc1cc(/C=C2\C(=N)N3N=C(S(C)(=O)=O)SC3=NC2=O)cc(OC)c1OCCOc1ccc(C)cc1 was read as VIM-2 inh inactive, IMP-1 inhibitor inactive, core dimer inh inactive and NadD block 30.
CCN1C(=O)c2cccc3c(S(=O)(=O)Nc4ccc(O)c(C(=O)O)c4)ccc1c23 was read as VIM-2 inh 8.2, IMP-1 inhibitor inactive, core dimer inh inactive and NadD block inactive.
Cc1nc(N2CCN(Cc3nc4ccccc4[nH]3)CC2)c2oc3ccccc3c2n1 was read as VIM-2 inh 12, IMP-1 inhibitor inactive, core dimer inh inactive and NadD block inactive.
Screening Cn1c(=O)[nH]c(=O)c2c1nc(N1CCNCC1)n2Cc1ccccc1 returned VIM-2 inh inactive, IMP-1 inhibitor inactive, core dimer inh inactive and NadD block inactive.
`CCC(C)Nc1nc(-c2ccccn2)nc2ccccc12` (stereo not drawn) gave VIM-2 inh 8.2, IMP-1 inhibitor inactive, core dimer inh inactive and NadD block inactive.
For N#CC1=C(c2ccc(-c3ccccc3)cc2)COC1=O the results were VIM-2 inh inactive, IMP-1 inhibitor inactive, core dimer inh 52 and NadD block inactive.
Cc1cc(C(=O)N/N=C/c2ccc([N+](=O)[O-])o2)c(C)o1 was read as VIM-2 inh inactive, IMP-1 inhibitor inactive, core dimer inh inactive and NadD block inactive.
Screening COc1ccc(Cc2nnc(N=Nc3c(O)[nH]c4ccc(Br)cc34)[nH]c2=O)cc1 returned VIM-2 inh inactive, IMP-1 inhibitor inactive, core dimer inh inactive and NadD block 38.
`Cc1ncc(CO)c(/C=N/NC(=O)c2ccc(Br)cc2)c1O` gave VIM-2 inh inactive, IMP-1 inhibitor inactive and core dimer inh inactive.
Screening COc1cccc(-c2cccc(-c3nc(C(=O)Nc4ccc(-c5ccccc5)cc4)cc4c3[C@H](CCO)N(S(=O)C(C)(C)C)C4)c2)c1 (stereo partly drawn) returned NadD block 35.5.
`CCCCCc1nnc(NC(=O)Cc2ccc([N+](=O)[O-])cc2)s1` gave VIM-2 inh inactive, IMP-1 inhibitor inactive, core dimer inh inactive and NadD block inactive.
COC(=O)c1cc(-c2ccc(Br)cc2)c2c(=O)[nH]c(=O)n(C)c2n1 was read as VIM-2 inh inactive, IMP-1 inhibitor inactive, core dimer inh inactive and NadD block inactive.
`CCc1ccc2[nH]c3nc(N/N=C/c4ccc(O)cc4O)nnc3c2c1` gave VIM-2 inh inactive, IMP-1 inhibitor inactive, core dimer inh inactive and NadD block 39.
FC(F)(F)c1ccccc1-n1c(-c2ccco2)n[nH]c1=S was read as VIM-2 inh 9.9, IMP-1 inhibitor inactive, core dimer inh inactive and NadD block inactive.
Screening Cc1ccc(Nc2cc(C)nc3ccc(C)cc23)cc1 returned VIM-2 inh 10.0, IMP-1 inhibitor inactive, core dimer inh inactive and NadD block inactive.
CCOC(=O)c1noc(C)c1C(=O)Nc1nccs1 was read as VIM-2 inh inactive, IMP-1 inhibitor inactive, core dimer inh inactive and NadD block inactive.
COc1ccc(-c2cc(-c3ccccc3)nc(SCC(=O)Nc3ncc(C)s3)c2C#N)cc1 was read as VIM-2 inh inactive, IMP-1 inhibitor inactive, core dimer inh inactive and NadD block 34.
For Cc1ccc(NC(=O)CNC(=O)c2ccc(OC(F)F)cc2)cc1S(=O)(=O)N1CCCCCC1 the results were NadD block inactive.
`O=C(O)CCC(=O)N1N=C(c2ccc(Br)cc2)CC1c1cccs1` (stereo not drawn) gave VIM-2 inh 7.9, IMP-1 inhibitor inactive, core dimer inh inactive and NadD block inactive.
COc1ccccc1N1CCN(S(=O)(=O)c2cc3[nH]c(=O)c(=O)[nH]c3cc2C)CC1 was read as VIM-2 inh inactive, IMP-1 inhibitor 4.5, core dimer inh inactive and NadD block inactive.
Screening Cc1cc(=O)oc2cc(OCC(O)Cn3ccnc3)ccc12 (stereo not drawn) returned VIM-2 inh 10, IMP-1 inhibitor inactive, core dimer inh inactive and NadD block inactive.
